Reference: ChEMBL document CHEMBL5058577, “EUbOPEN Chemogenomics Library 2 (Multiplex)” (2022)

Tested on: Fibroblast
Assay: Multiplex assay against human fibroblast
Format: toxicity, cell-based
Outline: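 Cells were classed with CellPathfinder machine-learning gating, first as Hoechst high-intensity objects or normal cells, then (normal cells) as healthy, pyknosed or fragmented nuclei, and finally (pyknosed cells) as mitotic or apoptotic. Staining of live cells at seeding used Hoechst33342, BioTracker Green Microtubule Cytoskeleton Dye, MitoTracker Red and Annexin V Alexa Fluor 680, with imaging on a CQ1 microscope at 37°C and 5% CO2 after compound addition. Tubulin, mitochondrial-mass and membrane-permeability phenotypes are per cents of healthy-nucleus cells.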

[1] = 12 h, 1 µM, compound concentration 1 uM, replicate 1
[2] = 12 h, 1 µM, compound concentration 1 uM, replicate 2
[3] = 12 h, 10 µM, compound concentration 10 uM, replicate 1
[4] = 12 h, 10 µM, compound concentration 10 uM, replicate 2
[5] = 24 h, 1 µM, compound concentration 1 uM, replicate 1
[6] = 24 h, 1 µM, compound concentration 1 uM, replicate 2
[7] = 24 h, 10 µM, compound concentration 10 uM, replicate 1
[8] = 24 h, 10 µM, compound concentration 10 uM, replicate 2
[9] = 48 h, 1 µM, compound concentration 1 uM, replicate 1
[10] = 48 h, 1 µM, compound concentration 1 uM, replicate 2
[11] = 48 h, 10 µM, compound concentration 10 uM, replicate 1
[12] = 48 h, 10 µM, compound concentration 10 uM, replicate 2

CCc1nn2c(C)cc(C)nc2c1Cc1ccc(-c2nnc(C3CCNCC3)o2)cc1
Population Apoptotic (%) [1]: 34% | Population Fragmented Nuclei (%) [1]: 17% | Population Healthy Nuclei (%) [1]: 63% | Population Hoechst High Intensity Objects (%) [1]: 2% | Population Membrane Permeable-Phenotype (%) [1]: 2% | Population Mitochondria Different-Phenotype (%) [1]: 5% | Population Mitotic Cells (%) [1]: 65% | Population Normal (%) [1]: 97% | Population Pyknosed Nuclei (%) [1]: 19% | Population Tubulin-Different-Phenotype (%) [1]: 35% | Total Cell Count [1]: 153 | Population Apoptotic (%) [2]: 45% | Population Fragmented Nuclei (%) [2]: 19% | Population Healthy Nuclei (%) [2]: 46% | Population Hoechst High Intensity Objects (%) [2]: 6% | Population Mitochondria Different-Phenotype (%) [2]: 13% | Population Mitotic Cells (%) [2]: 54% | Population Normal (%) [2]: 93% | Population Pyknosed Nuclei (%) [2]: 33% | Population Tubulin-Different-Phenotype (%) [2]: 62% | Total Cell Count [2]: 167 | Population Apoptotic (%) [3]: 51% | Population Fragmented Nuclei (%) [3]: 19% | Population Healthy Nuclei (%) [3]: 62% | Population Hoechst High Intensity Objects (%) [3]: 5% | Population Membrane Permeable-Phenotype (%) [3]: 0% | Population Mitochondria Different-Phenotype (%) [3]: 19% | Population Mitotic Cells (%) [3]: 48% | Population Normal (%) [3]: 94% | Population Pyknosed Nuclei (%) [3]: 18% | Population Tubulin-Different-Phenotype (%) [3]: 72% | Total Cell Count [3]: 188 | Population Apoptotic (%) [4]: 14% | Population Fragmented Nuclei (%) [4]: 38% | Population Healthy Nuclei (%) [4]: 44% | Population Hoechst High Intensity Objects (%) [4]: 3% | Population Membrane Permeable-Phenotype (%) [4]: 5% | Population Mitochondria Different-Phenotype (%) [4]: 14% | Population Mitotic Cells (%) [4]: 85% | Population Normal (%) [4]: 96% | Population Pyknosed Nuclei (%) [4]: 17% | Population Tubulin-Different-Phenotype (%) [4]: 79% | Total Cell Count [4]: 162 | Population Apoptotic (%) [5]: 52% | Population Fragmented Nuclei (%) [5]: 17% | Population Healthy Nuclei (%) [5]: 68% | Population Hoechst High Intensity Objects (%) [5]: 1% | Population Membrane Permeable-Phenotype (%) [5]: 0% | Population Mitochondria Different-Phenotype (%) [5]: 3% | Population Mitotic Cells (%) [5]: 47% | Population Normal (%) [5]: 98% | Population Pyknosed Nuclei (%) [5]: 13% | Population Tubulin-Different-Phenotype (%) [5]: 35% | Total Cell Count [5]: 153 | Population Apoptotic (%) [6]: 56% | Population Fragmented Nuclei (%) [6]: 26% | Population Healthy Nuclei (%) [6]: 49% | Population Hoechst High Intensity Objects (%) [6]: 7% | Population Membrane Permeable-Phenotype (%) [6]: 6% | Population Mitochondria Different-Phenotype (%) [6]: 15% | Population Mitotic Cells (%) [6]: 43% | Population Normal (%) [6]: 92% | Population Pyknosed Nuclei (%) [6]: 23% | Population Tubulin-Different-Phenotype (%) [6]: 65% | Total Cell Count [6]: 177 | Population Apoptotic (%) [7]: 53% | Population Fragmented Nuclei (%) [7]: 17% | Population Healthy Nuclei (%) [7]: 64% | Population Hoechst High Intensity Objects (%) [7]: 9% | Population Membrane Permeable-Phenotype (%) [7]: 0% | Population Mitochondria Different-Phenotype (%) [7]: 22% | Population Mitotic Cells (%) [7]: 46% | Population Normal (%) [7]: 90% | Population Pyknosed Nuclei (%) [7]: 17% | Population Tubulin-Different-Phenotype (%) [7]: 79% | Total Cell Count [7]: 185 | Population Apoptotic (%) [8]: 56% | Population Fragmented Nuclei (%) [8]: 40% | Population Healthy Nuclei (%) [8]: 42% | Population Hoechst High Intensity Objects (%) [8]: 3% | Population Membrane Permeable-Phenotype (%) [8]: 11% | Population Mitochondria Different-Phenotype (%) [8]: 16% | Population Mitotic Cells (%) [8]: 44% | Population Normal (%) [8]: 96% | Population Tubulin-Different-Phenotype (%) [8]: 80% | Total Cell Count [8]: 151 | Population Apoptotic (%) [9]: 76% | Population Fragmented Nuclei (%) [9]: 21% | Population Healthy Nuclei (%) [9]: 70% | Population Hoechst High Intensity Objects (%) [9]: 4% | Population Membrane Permeable-Phenotype (%) [9]: 1% | Population Mitochondria Different-Phenotype (%) [9]: 2% | Population Mitotic Cells (%) [9]: 23% | Population Normal (%) [9]: 95% | Population Pyknosed Nuclei (%) [9]: 7% | Population Tubulin-Different-Phenotype (%) [9]: 32% | Total Cell Count [9]: 172 | Population Apoptotic (%) [10]: 62% | Population Fragmented Nuclei (%) [10]: 30% | Population Healthy Nuclei (%) [10]: 54% | Population Membrane Permeable-Phenotype (%) [10]: 3% | Population Mitochondria Different-Phenotype (%) [10]: 12% | Population Mitotic Cells (%) [10]: 37% | Population Pyknosed Nuclei (%) [10]: 14% | Population Tubulin-Different-Phenotype (%) [10]: 54% | Total Cell Count [10]: 168 | Population Apoptotic (%) [11]: 84% | Population Fragmented Nuclei (%) [11]: 23% | Population Healthy Nuclei (%) [11]: 62% | Population Hoechst High Intensity Objects (%) [11]: 9% | Population Membrane Permeable-Phenotype (%) [11]: 0% | Population Mitochondria Different-Phenotype (%) [11]: 16% | Population Mitotic Cells (%) [11]: 15% | Population Normal (%) [11]: 90% | Population Pyknosed Nuclei (%) [11]: 13% | Population Tubulin-Different-Phenotype (%) [11]: 73% | Total Cell Count [11]: 208 | Population Apoptotic (%) [12]: 54% | Population Fragmented Nuclei (%) [12]: 45% | Population Healthy Nuclei (%) [12]: 47% | Population Hoechst High Intensity Objects (%) [12]: 2% | Population Membrane Permeable-Phenotype (%) [12]: 2% | Population Mitochondria Different-Phenotype (%) [12]: 17% | Population Mitotic Cells (%) [12]: 45% | Population Normal (%) [12]: 97% | Population Pyknosed Nuclei (%) [12]: 7% | Population Tubulin-Different-Phenotype (%) [12]: 78% | Total Cell Count [12]: 161
